Measurements from ChEMBL document CHEMBL4393721 (Eur J Med Chem, 2019).
Calls of active or inactive are those of the source. No cut-off for these calls is given here.

Columns and labels:
[1] = tested on: HepG2; test: Antiinflammatory activity in human HepG2 cells assessed as inhibition of TNFalpha-induced IkappaBalpha degradation at 2 uM pretreated for 1 hr followed by TNFalpha addition and measured after 30 mins by Western blot analysis; type: functional, cell-based
How it was run: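 HepG2 cells grown in DMEM with 10% FBS were exposed to compound for 1 hr and to TNFα (20 ng/mL) for 30 min. Lysates were run on 10% SDS-PAGE and immunoblotted for IκBα with ECL detection. Band grey values were quantified by densitometry. Data are mean ± SEM of three independent experiments.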

[2] = target: T1, Nuclear receptor subfamily 4immunitygroup A member 1 (Homo sapiens, UniProt P22736); test: Binding affinity to recombinant human N-terminal His-tagged Nur77 LBD (367 to 598 residues) expressed in Escherichia coli BL21(DE3) incubated for 30 secs by fluorescence quenching assay
T1 sequence (P22736 whole entry, the tested form may be a part): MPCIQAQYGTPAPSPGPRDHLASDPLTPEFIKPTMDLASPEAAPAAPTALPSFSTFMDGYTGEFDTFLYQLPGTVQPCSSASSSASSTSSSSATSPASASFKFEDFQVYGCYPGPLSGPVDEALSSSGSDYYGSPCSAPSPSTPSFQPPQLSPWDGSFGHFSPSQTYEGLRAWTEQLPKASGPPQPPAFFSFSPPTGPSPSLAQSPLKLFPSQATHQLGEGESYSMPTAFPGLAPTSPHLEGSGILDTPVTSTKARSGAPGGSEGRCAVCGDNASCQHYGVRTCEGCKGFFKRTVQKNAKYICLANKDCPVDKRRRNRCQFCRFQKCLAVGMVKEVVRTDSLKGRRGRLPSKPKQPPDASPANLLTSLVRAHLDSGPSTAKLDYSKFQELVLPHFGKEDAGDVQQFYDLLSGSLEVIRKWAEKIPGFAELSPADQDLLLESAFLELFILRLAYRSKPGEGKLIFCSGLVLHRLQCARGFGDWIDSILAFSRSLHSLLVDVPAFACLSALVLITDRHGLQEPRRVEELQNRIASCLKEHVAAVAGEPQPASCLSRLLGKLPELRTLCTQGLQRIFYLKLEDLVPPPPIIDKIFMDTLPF

[3] = tested on: HepG2; test: Induction of apoptosis in TNFalpha-treated human HepG2 cells assessed as non-viable apoptotic cells at 2 uM incubated for 10 hrs by FITC Annexin V and propidium iodide staining based flow cytometric analysis (reference value: 6.65%); type: cell-based; settings: hepg2, 10 h
How it was run: (§1)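 HepG2 cells grown in DMEM with 10% FBS were treated for 10 hr with compound (2 μM) plus TNFα (20 ng/mL). Cells were collected in binding buffer, stained with FITC-Annexin V and propidium iodide at room temperature, and analysed by flow cytometry. Quadrants as labelled: UL necrotic, UR viable apoptotic, LR non-viable apoptotic, LL normal.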

[4] = tested on: HepG2; test: Induction of apoptosis in TNFalpha-treated human HepG2 cells assessed as necrotic cells at 2 uM incubated for 10 hrs by FITC Annexin V and propidium iodide staining based flow cytometric analysis (reference value: 1.29%); type: cell-based; settings: hepg2, 10 h; how it was run: as §1
[5] = tested on: HepG2; test: Induction of apoptosis in TNFalpha-treated human HepG2 cells assessed as viable apoptotic cells at 2 uM incubated for 10 hrs by FITC Annexin V and propidium iodide staining based flow cytometric analysis (reference value: 3.69%); type: cell-based; settings: hepg2, 10 h; how it was run: as §1
[6] = target: T1, Nuclear receptor subfamily 4immunitygroup A member 1; test: Binding affinity to Myc-Nur77 (unknown origin) expressed in human HepG2 cells co-transfected with Flag tagged TRAF2 assessed as effect on protein interaction with TRAF2 at 2 uM incubated for 1 hr in presence of TNFalpha by co-immunoprecipitation assay; type: cell-based
How it was run: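 HepG2 cells were transfected with Myc-Nur77 and Flag-TRAF2, then treated for 1 hr with compound (2 μM) plus TNFα (20 ng/mL). Lysis buffer was 10 mM Tris pH 7.4, 150 mM NaCl, 1% Triton X-100, 5 mM EDTA and protease inhibitors. Lysate was incubated with 1 μg antibody for 2 hr at 4 °C, pulled down with protein A/G sepharose, washed, and read by Western blot.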

[7] = Induction of apoptosis in TNFalpha-treated human HepG2 cells assessed as normal cells at 2 uM incubated for 10 hrs by FITC Annexin V and propidium iodide staining based flow cytometric analysis (reference value: 88.37%); type: cell-based; settings: read-out: Activity; how it was run: as §1
[8] = target: T1, Nuclear receptor subfamily 4immunitygroup A member 1; test: Binding affinity to GFP-Nur77 (unknown origin) expressed in human HepG2 cells cotransfected with mCherry-p62/SQSTM1 assessed as co-localization with p62/SQSTM1 in cytoplasm in presence of TNFalpha by DAPI staining based confocal microscopic analysis; type: cell-based
How it was run: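 HepG2 cells were transfected with GFP-Nur77 and mCherry-p62/SQSTM1, then treated with TNFα plus compound. Cells were fixed in paraformaldehyde, with nuclei counterstained by DAPI (1:10000). Nur77–p62 colocalization was imaged by fluorescence or LSM-510 confocal microscopy.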

[9] = tested on: HepG2; test: Induction of apoptosis in TNFalpha-treated human HepG2 cells assessed as PARP cleavage at 2 uM incubated for 10 hrs by Western blot analysis; type: cell-based; settings: hepg2, 10 h
[10] = Toxicity in zebrafish embryo AB assessed as mortality at 0.5 uM incubated for 24 hrs; set-up: species or system Danio rerio; settings: in vivo
How it was run: (§2)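 Wild-type AB zebrafish embryos (20 per condition), collected within 0.5 h of spawning, were exposed from 2 hpf to 0.5, 1 or 1.25 µM compound in fish water, with 0.1% DMSO as control. Embryos were observed and imaged every 24 h. Mortality was scored at 24 and 72 hpf and malformation rate at 72 hpf.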

[11] = Toxicity in zebrafish embryo AB assessed as induction of malformation at 0.5 to 1.25 uM incubated for 24 to 72 hrs; set-up: species or system Danio rerio; settings: in vivo; how it was run: as §2
[12] = Toxicity in zebrafish embryo AB assessed as mortality at 0.125 uM incubated for 24 hrs; set-up: species or system Danio rerio; settings: in vivo
[13] = Toxicity in zebrafish embryo AB assessed as mortality at 0.5 uM incubated for 72 hrs; set-up: species or system Danio rerio; settings: in vivo; how it was run: as §2
[14] = Toxicity in zebrafish embryo AB assessed as mortality at 0.5 uM incubated for 72 hrs relative to control; set-up: species or system Danio rerio; settings: in vivo, read-out: Activity; how it was run: as §2
[15] = Toxicity in zebrafish embryo AB assessed as mortality at 0.125 uM incubated for 24 hrs relative to control; set-up: species or system Danio rerio; settings: in vivo, read-out: Activity

COC(=O)[C@]1(C)CC[C@]2(C)CC[C@]3(C)C4=CC=C5C(=CC(=O)C(O)=C5C)[C@]4(C)CC[C@@]3(C)[C@@H]2C1 [PRISTIMERIN]
inhibition [1]: Active | Kd ([2]; read-out: Kd): 960 nM

CC1=C(O)C(=O)C=C2C1=CC=C1[C@@]2(C)CC[C@@]2(C)[C@@H]3C[C@](C)(C(=O)OC(C)C)CC[C@]3(C)CC[C@]12C
inhibition [1]: Active | Kd ([2]; read-out: Kd): 520 nM

Cc1c(O)c(O)cc2c1[C@H](C[N+](=O)[O-])C=C1[C@@]2(C)CC[C@@]2(C)[C@@H]3C[C@](C)(C(=O)O)CC[C@]3(C)CC[C@]12C
inhibition [1]: inactive | Kd ([2]; read-out: Kd): 5560 nM

Cc1c(O)c(O)cc2c1[C@H](c1cc[nH]c1)C=C1[C@@]2(C)CC[C@@]2(C)[C@@H]3C[C@](C)(C(=O)O)CC[C@]3(C)CC[C@]12C
inhibition [1]: inactive | Kd [2]: Not Active

CCNC(=O)[C@]1(C)CC[C@]2(C)CC[C@]3(C)C4=CC=C5C(=CC(=O)C(O)=C5C)[C@]4(C)CC[C@@]3(C)[C@@H]2C1
Activity [3]: 24% | inhibition [1]: Active | Kd ([2]; read-out: Kd): 830 nM | Activity [4]: 3.92% | Activity [5]: 18.35% | Activity [6]: Active | viability at 10 h, 2 µM [7]: 53.7% | Activity [8]: Active | Activity [9]: Toxic

Cc1c(O)c(O)cc2c1[C@H](C)C=C1[C@@]2(C)CC[C@@]2(C)[C@@H]3C[C@](C)(C(=O)O)CC[C@]3(C)CC[C@]12C
inhibition [1]: inactive | Kd [2]: Not Active

CNC(=O)[C@]1(C)CC[C@]2(C)CC[C@]3(C)C4=CC=C5C(=CC(=O)C(O)=C5C)[C@]4(C)CC[C@@]3(C)[C@@H]2C1
inhibition [1]: Active | Kd ([2]; read-out: Kd): 800 nM

Cc1c(O)c(O)cc2c1CC=C1[C@@]2(C)CC[C@@]2(C)[C@@H]3C[C@](C)(C(=O)O)CC[C@]3(C)CC[C@]12C [DIHYDROCELASTROL]
Activity [10]: Toxic | Activity [11]: Toxic | Activity [3]: 11.09% | inhibition [1]: Active | Kd ([2]; read-out: Kd): 870 nM | Activity [4]: 0.79% | Activity [12]: Toxic | Activity [13]: Toxic | Activity [5]: 3.12% | Activity [6]: Active | viability at 10 h, 2 µM [7]: 85% | Activity [8]: Active | Activity [9]: Non-Toxic

COC(=O)[C@]1(C)CC[C@]2(C)CC[C@]3(C)C4=CCc5c(cc(OC)c(O)c5C)[C@]4(C)CC[C@@]3(C)[C@@H]2C1
inhibition [1]: inactive | Kd [2]: Not Active

CC1=C(O)C(=O)C=C2C1=CC=C1[C@@]2(C)CC[C@@]2(C)[C@@H]3C[C@](C)(C(=O)F)CC[C@]3(C)CC[C@]12C
inhibition [1]: Active | Kd ([2]; read-out: Kd): 720 nM

CC1=C(O)C(=O)C=C2C1=CC=C1[C@@]2(C)CC[C@@]2(C)[C@@H]3C[C@](C)(C(=O)O)CC[C@]3(C)CC[C@]12C [CELASTROL]
Activity [10]: Toxic | Activity [11]: Toxic | mortality at 72 h, 0.5 µM [14]: 100% | Activity [3]: 24.98% | inhibition [1]: Active | mortality at 24 h, 0.125 µM [15]: 90% | Activity [4]: 1.75% | Activity [5]: 10.34% | Activity [6]: Active | viability at 10 h, 2 µM [7]: 62.9% | Activity [8]: Active | Activity [9]: Toxic

COP(=O)(OC)[C@@H]1C=C2[C@@](C)(CC[C@@]3(C)[C@@H]4C[C@](C)(C(=O)O)CC[C@]4(C)CC[C@]23C)c2cc(O)c(O)c(C)c21
inhibition [1]: inactive | Kd [2]: Not Active

COC(=O)[C@]1(C)CC[C@]2(C)CC[C@]3(C)C4=CCc5c(cc(OC)c(OC)c5C)[C@]4(C)CC[C@@]3(C)[C@@H]2C1
inhibition [1]: inactive | Kd [2]: Not Active

COC(=O)[C@]1(C)CC[C@]2(C)CC[C@]3(C)C4=CC=C5C(=CC(=O)C(OC)=C5C)[C@]4(C)CC[C@@]3(C)[C@@H]2C1
inhibition [1]: inactive | Kd ([2]; read-out: Kd): 2940 nM

COc1cc2c(c(C)c1OC)CC=C1[C@@]2(C)CC[C@@]2(C)[C@@H]3C[C@](C)(C(=O)O)CC[C@]3(C)CC[C@]12C
inhibition [1]: inactive | Kd [2]: Not Active

CCOC(=O)[C@]1(C)CC[C@]2(C)CC[C@]3(C)C4=CC=C5C(=CC(=O)C(O)=C5C)[C@]4(C)CC[C@@]3(C)[C@@H]2C1
inhibition [1]: Active | Kd ([2]; read-out: Kd): 220 nM

CC(=O)C[C@@H]1C=C2[C@@](C)(CC[C@@]3(C)[C@@H]4C[C@](C)(C(=O)O)CC[C@]4(C)CC[C@]23C)c2cc(O)c(O)c(C)c21
inhibition [1]: inactive | Kd ([2]; read-out: Kd): 3800 nM

COc1c(O)cc2c(c1C)CC=C1[C@@]2(C)CC[C@@]2(C)[C@@H]3C[C@](C)(C(=O)O)CC[C@]3(C)CC[C@]12C
inhibition [1]: inactive | Kd [2]: Not Active

CCOC1=C(C)C2=CC=C3[C@@](C)(CC[C@@]4(C)[C@@H]5C[C@](C)(C(=O)OC)CC[C@]5(C)CC[C@]34C)C2=CC1=O
inhibition [1]: inactive | Kd ([2]; read-out: Kd): 4130 nM

COc1cc2c(c(C)c1O)CC=C1[C@@]2(C)CC[C@@]2(C)[C@@H]3C[C@](C)(C(=O)O)CC[C@]3(C)CC[C@]12C
inhibition [1]: inactive | Kd [2]: Not Active

COC(=O)[C@]1(C)CC[C@]2(C)CC[C@]3(C)C4=CCc5c(cc(O)c(OC)c5C)[C@]4(C)CC[C@@]3(C)[C@@H]2C1
Kd [2]: Not Active

COC(=O)[C@]1(C)CC[C@]2(C)CC[C@]3(C)C4=CC=C5C(=CC(=O)C(OCC(F)F)=C5C)[C@]4(C)CC[C@@]3(C)[C@@H]2C1
inhibition [1]: inactive | Kd ([2]; read-out: Kd): 3300 nM

Cc1c(O)c(O)cc2c1C(=O)C=C1[C@@]2(C)CC[C@@]2(C)[C@@H]3C[C@](C)(C(=O)O)CC[C@]3(C)CC[C@]12C
inhibition [1]: inactive | Kd ([2]; read-out: Kd): 2690 nM

CCCNC(=O)[C@]1(C)CC[C@]2(C)CC[C@]3(C)C4=CC=C5C(=CC(=O)C(O)=C5C)[C@]4(C)CC[C@@]3(C)[C@@H]2C1
inhibition [1]: Active | Kd ([2]; read-out: Kd): 270 nM

Cc1c(O)c(O)cc2c1[C@H](CN)C=C1[C@@]2(C)CC[C@@]2(C)[C@@H]3C[C@](C)(C(=O)O)CC[C@]3(C)CC[C@]12C
inhibition [1]: inactive | Kd [2]: Not Active
